The nature of series [1]: Cytotoxicity against rat C6 cells assessed as cell viability at 20 uM by MTT assay relative to control. The class given is cell-based. Conditions: read-out: Activity. The method in brief: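 C6 cells exposed to 20 μM of each compound; viability read by MTT and expressed as percent. Means ± SD of three independent experiments.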
In general terms: Formazan colour is commonly taken as a measure of viable cells.

For another series, the system named is C6. Description: Neuroprotective activity in rat C6 cells assessed as NGF secretion at 20 uM incubated for 24 hrs by ELISA relative to control. The class given is functional. The method in brief: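 Compounds applied to C6 glioma cells at 20 μM for 24 h; NGF released into the conditioned medium quantified by ELISA and given as percent of untreated control (100%). 6-Shogaol served as positive control. Means ± SD of three independent experiments.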

Series [2] is described as follows: Cytotoxicity against mouse BV2 cells assessed as cell viability at 20 uM by MTT assay relative to control. The class given is cell-based, BV-2. Conditions: read-out: Activity. The method in brief: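 BV2 cells treated with 20 μM of each compound; viability determined by MTT and expressed as percent. Means ± SD of three independent experiments.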
For another series, the system named is BV-2. The series is described as follows: Antineuroinflammatory activity against mouse BV2 cells assessed as inhibition of LPS-induced NO production incubated for 24 hrs by Griess assay. It is filed as functional, cell-based. Conditions: BV-2, 24 h. The essentials: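 BV2 microglia activated with LPS; NO production measured across compound concentrations, IC50 taken as the concentration (μM) giving 50% inhibition of NO production. Means ± SD of three independent experiments.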
Background: Griess reagent forms a coloured azo dye with nitrite.

As for `C=C1CC[C@@H]2[C@](C)(CC[C@H](O)[C@]2(C)C(=O)O[C@@H]2O[C@H](CO)[C@@H](O)[C@H](O)[C@H]2O)[C@H]1CCC1=CCOC1=O`, the values for the viability at 20 µM in series [1] and in series [2] were 98.3% and 91.3%, respectively. Moreover, the Activity in the series with C6 was found to be 134.7%. For the same molecule, the IC50 in the series on BV-2 amounted to 68.8 µM.
On to `C[C@]12CCC[C@](C)(C(=O)O[C@@H]3O[C@H](CO)[C@@H](O)[C@H](O)[C@H]3O)[C@@H]1CC[C@@](C)(O)[C@@H]2CCC1=CCOC1=O`, for which the viability at 20 µM in series [1] was 111%; in series [2] it was 70.4%. For the same molecule, in the series on C6, the Activity is listed as 84.5%. Moreover, the IC50 in the series on BV-2 worked out at 402 µM.
`C=C1CC[C@@H]2[C@](C)(CCC[C@]2(C)C(=O)O[C@@H]2O[C@H](CO)[C@@H](O)[C@H](O)[C@H]2O)[C@H]1CCC1=CCOC1=O`: the viability at 20 µM in series [1] amounted to 101%; in series [2], 92.1%. The Activity with C6 came to 142.4%. For the same molecule, in the series with BV-2, the IC50 was found to be 65.8 µM.
`CNC(=N)NCCC[C@H](N)C(=O)O` [TILARGININE]: the viability at 20 µM in series [2] was found to be 99.2%. The IC50 in the series on BV-2 was found to be 28.8 µM.
As for `C=C1CC[C@@H]2[C@](C)(CCC[C@]2(C)C(=O)O[C@@H]2O[C@H](CO)[C@@H](O)[C@H](O)[C@H]2O)[C@H]1CC/C(=C\CO)CO`, the results for the viability at 20 µM in series [1] and in series [2] were 104% and 135%, respectively. Further, the Activity in the series with C6 is given as 162.3%. For the same molecule, the concentration for half-maximal inhibition (IC50) in the series with BV-2 stood at 65.4 µM.
On to `C[C@]12CCC[C@](C)(C(=O)O[C@@H]3O[C@H](CO)[C@@H](O)[C@H](O)[C@H]3O)[C@@H]1CC=C(CO)[C@@H]2CCC1=CCOC1=O`, for which the viability at 20 µM in series [1] was 102%; in series [2], 87.7%. For the same molecule, the Activity in the series on C6 is given as 119.4%. In addition, the IC50 in the series on BV-2 turned out to be 93.2 µM.
In the case of `C=C1CC[C@@H]2[C@](C)(CCC[C@]2(C)C(=O)O[C@@H]2O[C@H](CO)[C@@H](O)[C@H](O)[C@H]2O)[C@H]1CC/C(=C/CO)CO`, the viability at 20 µM in series [1] is 86.5%; in series [2], 133%. For the same molecule, in the series with C6, the Activity is 105.4%. Also, the IC50 with BV-2 worked out at 152 µM.
As for `C=C1CC[C@@H]2[C@](C)(CCC[C@]2(C)C(=O)O[C@@H]2O[C@H](CO)[C@@H](O)[C@H](O)[C@H]2O)[C@H]1CCC1=CC(=O)OC1`, the viability at 20 µM in series [1] was determined as 105%; in series [2] it was 107%. Moreover, the Activity in the series on C6 is 162.7%. Also, in the series with BV-2, the IC50 came out at 54.1 µM.
With `C=C1C[C@H](O)[C@@H]2[C@](C)(CCC[C@]2(C)C(=O)O[C@@H]2O[C@H](CO)[C@@H](O)[C@H](O)[C@H]2O)[C@H]1CCC1=CCOC1=O`, the viability at 20 µM in series [1] came to 101%; in series [2], 99.7%. Besides, in the series with C6, the Activity came to 128.7%. Also, the concentration for half-maximal inhibition (IC50) in the series on BV-2 was found to be 35.7 µM.
The like results for `C=C1CC[C@@H]2[C@](C)(CC[C@@H](O)[C@]2(C)C(=O)O[C@@H]2O[C@H](CO)[C@@H](O)[C@H](O)[C@H]2O)[C@H]1CCC1=CCOC1=O` were, in that order, 92.8%, 77.5%, 106.6% and 24.1 µM.
As for `C[C@]12CCC[C@](C)(C(=O)O[C@@H]3O[C@H](CO)[C@@H](O)[C@H](O)[C@H]3O)[C@@H]1CC[C@](C)(O)[C@@H]2CCC1=CCOC1=O`, the viability at 20 µM turned out to be 94.2% in series [1] and 89.6% in series [2]. Also, the Activity in the series on C6 is 106.1%. For the same molecule, the 50% inhibitory concentration (IC50) in the series with BV-2 came out at 49.2 µM.
Turning to `C=C1CC[C@@H]2[C@](C)(CCC[C@]2(O)C(=O)O[C@@H]2O[C@H](CO)[C@@H](O)[C@H](O)[C@H]2O)[C@H]1CCC1=CCOC1=O`, the viability at 20 µM was found to be 76% in series [1] and 80.7% in series [2]. For the same molecule, in the series with C6, the Activity is listed as 98.6%. In the series with BV-2, the IC50 amounted to 51.6 µM.

Broadly, the IC50 is the point on the concentration scale where inhibition reaches its midpoint.

These data come from ChEMBL document CHEMBL4622889, “Antineurodegenerative Labdane Diterpenoid Glycosides from the Twigs of Pinus koraiensis” (J Nat Prod, 2020).
